Laboratory results as given in ChEMBL document CHEMBL4480404, “Discovery of Lipophilic Bisphosphonates That Target Bacterial Cell Wall and Quinone Biosynthesis” (J Med Chem, 2019).
≈ marks a conversion by molar mass, not a printed value.

What was measured:
[1] = Lipophilicity, log D of the compound at pH 7.4; type: physicochemical; settings: buffer
[2] = Growth inhibition of HEK293 cells after 24 hrs by MTT assay; type: cell-based; settings: human, read-out: ED50
Method in brief: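 HEK293 cells in DMEM (4.5 g/L glucose) with 10% FBS and 1% penicillin-streptomycin, seeded at 10⁵ cells/mL. Inhibitor from 10 mM stock diluted threefold across 10 wells; 37 °C for 24 or 96 h.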

[3] = Binding affinity to Staphylococcus aureus HepPPS
Bacillus subtilis [4] = experiment: Antibacterial activity against Bacillus subtilis (Ehrenberg) Cohn ATCC 6051 in absence of fetal bovine serum after 12 hrs; type: functional; settings: (Ehrenberg) Cohn ATCC 6051, 12 h, read-out: ED50 (the source's name)
Method in brief: (§1)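 Log-phase B. subtilis diluted 500-fold into LB containing 0%, 4% or 10% fetal bovine serum. Inhibitor threefold serially diluted across 12 wells from a 100 µM–1 mM start; incubated 12 h at 37 °C with 200 rpm shaking; growth inhibition by OD600.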

Bacillus subtilis [5] = experiment: Antibacterial activity against Bacillus subtilis (Ehrenberg) Cohn ATCC 6051 in presence of 10% fetal bovine serum after 12 hrs; type: functional; settings: (Ehrenberg) Cohn ATCC 6051, 12 h, read-out: ED50 (the source's name); method in brief: as §1
Staphylococcus aureus = experiment: Antibacterial activity against Staphylococcus aureus Newman after 12 hrs; type: functional; settings: read-out: ED50 (the source's name)
Method in brief: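 Log-phase S. aureus culture in tryptic soy broth (OD600 ~0.3, then diluted 500-fold). Inhibitors two-fold serially diluted across 12 wells from a 100 µM–1 mM start; 37 °C, 200 rpm, 12 h; OD600 read for growth inhibition.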

[6] = tested on: Mycolicibacterium smegmatis; experiment: Antibacterial activity against Mycobacterium smegmatis MC2 155 ATCC 700084 after 48 hrs; type: functional; settings: MC2 155 ATCC 700084, 48 h, read-out: ED50 (the source's name)
Method in brief: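 Culture grown 36–48 h, diluted 1000-fold in Middlebrook 7H9 with 10% ADC, 0.5% glycerol, 0.05% Tween 80; inhibitors started at 100 µM–1 mM, threefold serial dilution across 10 wells; 37 °C, 200 rpm, 48 h; OD600 read-out.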

Bacillus anthracis = experiment: Antibacterial activity against Bacillus anthracis Sterne after 12 hrs; type: functional; settings: read-out: ED50 (the source's name)
Bacillus subtilis [7] = experiment: Antibacterial activity against Bacillus subtilis (Ehrenberg) Cohn ATCC 6051 after 12 hrs; type: functional; settings: (Ehrenberg) Cohn ATCC 6051, 12 h, read-out: ED50 (the source's name)
Method in brief: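 Log-phase LB culture (grown to OD600 ~0.3, then diluted 500-fold) exposed to two-fold serial dilutions of inhibitor starting at 100 µM–1 mM across 12 wells; 37 °C, 200 rpm shaking, 12 h. OD600 read and ED50 fitted; duplicate or triplicate.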

[8] = Inhibition of Escherichia coli OPPS using IPP as substrate
Candida albicans = experiment: microbe, parasite or virus in culture; type: functional; settings: CAI-4, 12 h, read-out: ED50 (the source's name)

Molecule `CC(C)CCCC(C)CCOc1ccnc(NC(P(=O)(O)O)P(=O)(O)O)c1` (centres undefined) has a logD ([1]; read-out: logD) of -1.63 and a GI50 at 24 h [2] of 1300 µM.
With `CC(C)CCCC(C)CCOc1ccnc(NCC(P(=O)(O)O)P(=O)(O)O)c1` (centres undefined) the logD ([1]; read-out: logD) was -2.31.
`CC(C)=CCC/C(C)=C/CC/C(C)=C/COP(=O)(O)OP(=O)(O)O` [FARNESYL DIPHOSPHATE] showed a Kd [3] of 35 µM.
Work on `CC(C)CCCC(C)CCCC(C)CCCC(C)CCOc1ccc[n+](CC(P(=O)([O-])O)P(=O)(O)O)c1` (centres undefined) yielded a logD ([1]; read-out: logD) of -1.85.
`CC(C)CCCC(C)CCCc1ccc[n+](CC(P(=O)([O-])O)P(=O)(O)O)c1` (centres undefined) gave an EC50 (Bacillus subtilis [4]) of 2.4 µg/mL (≈ 5.7 µM), an EC50 (Bacillus subtilis [5]) of 1.7 µg/mL and a logD [1] of -4.71. It also gave a GI50 at 24 h [2] of 460 µM.
Work on `CC(C)CCCC(C)CCOc1cccc(NCC(P(=O)(O)O)P(=O)(O)O)n1` (centres undefined) yielded a logD ([1]; read-out: logD) of -2.24.
`CC(C)CCCC(C)CCOc1cc(NCC(P(=O)(O)O)P(=O)(O)O)ccn1` (centres undefined) gave a logD ([1]; read-out: logD) of -3.1 and a GI50 at 24 h [2] of 1200 µM.
In the case of `CC(C)CCCC(C)CCCc1cccc(NCC(P(=O)(O)O)P(=O)(O)O)n1` (centres undefined), the EC50 (Staphylococcus aureus) is reported as 73 µM, the EC50 [6] is reported as 210 µM and the logD ([1]; read-out: logD) is reported as -2. The GI50 at 24 h [2] was 1100 µM, the EC50 (Bacillus anthracis) was 6.9 µM and the EC50 (Bacillus subtilis [7]) was 60 µM.
`CC(C)CCCC(C)CCSc1ccc[n+](CC(P(=O)([O-])O)P(=O)(O)O)c1` (centres undefined) gave a logD [1] of -5.09 and a GI50 at 24 h [2] of 510 µM.
Molecule `CCCCCCCCCCOc1ccc[n+](CC(P(=O)([O-])O)P(=O)(O)O)c1` (centres undefined) has an IC50 [8] of 6 to 20 nM and an EC50 (Candida albicans) greater than 50 µg/mL.
Molecule `CCCCCCCCCCCCCCOc1cccc(O)c1C(=O)O` has an EC50 (Candida albicans) greater than 50 µg/mL.
`O=P(O)(O)C(O)(Cc1cccc(-c2cccc3c2oc2ccccc23)c1)P(=O)(O)O` gave an EC50 (Candida albicans) greater than 50 µg/mL.
In the case of `CC(C)CCCC(C)CCn1cc[n+](CC(P(=O)([O-])O)P(=O)(O)O)c1` (centres undefined), the GI50 at 24 h [2] is reported as 420 µM.
`CCCCCCCCCCCc1ccc[n+](CC(P(=O)([O-])O)P(=O)(O)O)c1` (centres undefined) showed an EC50 (Bacillus subtilis [5]) of 2 µg/mL, a logD [1] of -4.07 and a GI50 at 24 h [2] of 220 µM.
With `CC(C)CCCC(C)CCNc1ccc[n+](CC(P(=O)([O-])O)P(=O)(O)O)c1` (centres undefined) the GI50 at 24 h [2] was 440 µM.
